Source: ChEMBL document CHEMBL4011622, “The Structure-Activity Relationship of a Tetrahydroisoquinoline Class of N-Methyl-d-Aspartate Receptor Modulators that Potentiates GluN2B-Containing N-Methyl-d-Aspartate Receptors” (J Med Chem, 2017)

Columns and labels:
[1] = target: Ionotropic glutamate receptor NMDA 1/2D (Rattus norvegicus, UniProt P35439+Q62645); assay: Positive allosteric modulation of recombinant rat GluN1/GluN2D receptor expressed in xenopus laevis oocyte assessed as potentiation of glutamate and glycine-induced current response at holding potential -40mV by two electrode voltage clamp method
Outline: (§1)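 Two-electrode voltage clamp at -40 mV, 23°C, pH 7.4 Ba²⁺ recording solution, on Xenopus oocytes expressing rat NMDA receptors. Currents were evoked by 100 µM glutamate plus 30 µM glycine, with compound co-applied (DMSO 0.05–0.5% final). Each compound used at least 4 oocytes from at least 2 frogs.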

[2] = target: T1, Glutamate NMDA receptor; Grin1/Grin2c (Rattus norvegicus) (UniProt P35439+Q00961); assay: Positive allosteric modulation of recombinant rat GluN1/GluN2C receptor expressed in xenopus laevis oocyte assessed as potentiation of glutamate and glycine-induced current response at 30 uM at holding potential -40mV by two electrode voltage clamp method relative to control; outline: as §1
[3] = target: Glutamate NMDA receptor; Grin1/Grin2b (Rattus norvegicus, UniProt P35439+Q00960); assay: Positive allosteric modulation of recombinant rat GluN1/GluN2B receptor expressed in xenopus laevis oocyte assessed as potentiation of glutamate and glycine-induced current response at holding potential -40mV by two electrode voltage clamp method; outline: as §1
[4] = target: T2, Glutamate NMDA receptor; Grin1/Grin2b (Rattus norvegicus) (UniProt P35439+Q00960); assay: Positive allosteric modulation of recombinant rat GluN1/GluN2B receptor expressed in xenopus laevis oocyte assessed as potentiation of glutamate and glycine-induced current response at 30 uM at holding potential -40mV by two electrode voltage clamp method relative to control
Outline: as §1, with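 “final). […]” for “final).”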

[5] = target: T3, Ionotropic glutamate receptor NMDA 1/2D (Rattus norvegicus) (UniProt P35439+Q62645); assay: Positive allosteric modulation of recombinant rat GluN1/GluN2D receptor expressed in xenopus laevis oocyte assessed as potentiation of glutamate and glycine-induced current response at 30 uM at holding potential -40mV by two electrode voltage clamp method relative to control; outline: as §1
[6] = target: Glutamate NMDA receptor; Grin1/Grin2c (Rattus norvegicus, UniProt P35439+Q00961); assay: Positive allosteric modulation of recombinant rat GluN1/GluN2C receptor expressed in xenopus laevis oocyte assessed as potentiation of glutamate and glycine-induced current response at holding potential -40mV by two electrode voltage clamp method; outline: as §1
[7] = target: T2, Glutamate NMDA receptor; Grin1/Grin2b (Rattus norvegicus); assay: Positive allosteric modulation of recombinant rat GluN1/GluN2B receptor expressed in xenopus laevis oocyte assessed as compound concentration required to show two fold increase in glutamate and glycine-induced current response at holding potential -40mV by two electrode voltage clamp method
[8] = target: T1, Glutamate NMDA receptor; Grin1/Grin2c (Rattus norvegicus); assay: Positive allosteric modulation of recombinant rat GluN1/GluN2C receptor expressed in xenopus laevis oocyte assessed as compound concentration required to show two fold increase in glutamate and glycine-induced current response at holding potential -40mV by two electrode voltage clamp method
[9] = target: T2, Glutamate NMDA receptor; Grin1/Grin2b (Rattus norvegicus); assay: Positive allosteric modulation of recombinant rat GluN1/GluN2B receptor expressed in xenopus laevis oocyte assessed as potentiation of glutamate and glycine-induced current response at 30 uM at holding potential -40mV by two electrode voltage clamp method relative to control
[10] = target: T3, Ionotropic glutamate receptor NMDA 1/2D (Rattus norvegicus); assay: Positive allosteric modulation of recombinant rat GluN1/GluN2D receptor expressed in xenopus laevis oocyte assessed as potentiation of glutamate and glycine-induced current response at 10 uM at holding potential -40mV by two electrode voltage clamp method relative to control
Outline: as §1, with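 “final). […]” for “final).”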

[11] = target: T1, Glutamate NMDA receptor; Grin1/Grin2c (Rattus norvegicus); assay: Positive allosteric modulation of recombinant rat GluN1/GluN2C receptor expressed in xenopus laevis oocyte assessed as potentiation of glutamate and glycine-induced current response at 10 uM at holding potential -40mV by two electrode voltage clamp method relative to control; conditions: 30 uM, in the assay text read “at 30 uM” for “at 10 uM”
Outline: as §1, with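 “final). […]” for “final).”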

[12] = target: T3, Ionotropic glutamate receptor NMDA 1/2D (Rattus norvegicus); assay: Positive allosteric modulation of recombinant rat GluN1/GluN2D receptor expressed in xenopus laevis oocyte assessed as compound concentration required to show two fold increase in glutamate and glycine-induced current response at holding potential -40mV by two electrode voltage clamp method
[13] = target: T2, Glutamate NMDA receptor; Grin1/Grin2b (Rattus norvegicus); assay: Positive allosteric modulation of recombinant rat GluN1/GluN2B receptor expressed in xenopus laevis oocyte assessed as potentiation of glutamate-induced current response at 30 uM at holding potential -40mV by two electrode voltage clamp method

SMILES	EC50 [1] [µM]	Emax [2] [%]	EC50 [3] [µM]	Emax [4] [%]	Emax [5] [%]	EC50 [6] [µM]	CD [7] [µM]	CD [8] [µM]	Activity [9] [%]	Activity [10] [%]	Activity [11] [%]	CD [12] [µM]	Activity [2] [%]	Activity [4] [%]	Activity [5] [%]	Activity [13] [%]
CCOc1ccc(OCC2c3ccc(OC(C)C)cc3CCN2C(=S)c2cccc(Cl)c2)cc1 (stereo not drawn)	1.6	278	0.4	172	192	5		7.6								
CCOc1ccc(OCC2c3ccc(OC(C)C)cc3CCN2C(=O)c2cc(Cl)cc(Cl)c2)cc1 (stereo not drawn)									105	80	97					
CCOc1ccc(OCC2c3ccc(OC(C)C)cc3CCN2C(=O)c2ccc(Cl)c(Cl)c2)cc1 (stereo not drawn)										122	150					
CCOc1ccc(OCC2c3ccc(OC4CCCC4)cc3CCN2C(=O)c2cccc(F)c2)cc1 (stereo not drawn)	4.9	173	4.4	210	163	4.5							169	202	161	
COc1ccc(OC[C@H]2c3ccc(OC(C)C)cc3CCN2C(=S)c2cccc(Cl)c2)cc1	2	253			250	1.7		3.8				4.9				105
COc1ccc(OC[C@H]2c3ccc(OC(C)C)cc3CCN2C(=O)c2cccc(Cl)c2)cc1		252			297			1.3				1				101

Continued by falling EC50 [1], values first:

EC50 [1] [µM]	Emax [2] [%]	EC50 [3] [µM]	Emax [4] [%]	Emax [5] [%]	EC50 [6] [µM]	CD [7] [µM]	CD [8] [µM]	Activity [9] [%]	Activity [10] [%]	Activity [11] [%]	CD [12] [µM]	Activity [2] [%]	Activity [4] [%]	Activity [5] [%]	Activity [13] [%]	SMILES
1.5	242	1	293	351	1							238	294	342		CCOc1ccc(OCC2c3ccc(OCC(C)C)cc3CCN2C(=O)c2cccc(Cl)c2)cc1 (stereo not drawn)
1.2	158	0.67	203	154	0.7	9										CC(C)Oc1ccc(OCC2c3ccc(OC(C)C)cc3CCN2C(=S)c2cccc(F)c2)cc1 (stereo not drawn)
1.1	226	1.4	259	208	0.97	1.9	2.1				4.2					COc1ccc(OCC2c3ccc(OC(C)C)cc3CCN2C(=S)c2cccc(F)c2)cc1 (stereo not drawn)
0.58	154	0.49	213	179	0.38	1.4										CCOc1ccc(OC[C@@H]2c3ccc(OC(C)C)cc3CCN2C(=S)c2cccc(F)c2)cc1
0.48	307	0.32	214	293	0.48	1.5	0.5				0.5					COc1ccc(OC[C@@H]2c3ccc(OC(C)C)cc3CCN2C(=S)c2cccc(Cl)c2)cc1
0.44	159	0.84	222	128	0.35	17										CCOc1ccc(OCC2c3ccc(OC(C)C)cc3CCN2C(=S)c2ccc(F)c(Cl)c2)cc1 (stereo not drawn)
0.41	141	0.55	209	152	0.48	4										CC(C)Oc1ccc(OCC2c3ccc(OC(C)C)cc3CCN2C(=S)c2cccc(Cl)c2)cc1 (stereo not drawn)
